Source: ChEMBL document CHEMBL2046430, “Synthesis, biological evaluation and molecular docking studies of 3-(1,3-diphenyl-1H-pyrazol-4-yl)-N-phenylacrylamide derivatives as inhibitors of HDAC activity” (Bioorg Med Chem, 2012)
pIC50: −log10 of the molar value. Calls of active or inactive are those of the source. The rule behind the calls is not given here.

How the values were obtained:
A549 = test: Antiproliferative activity against human A549 cells after 48 hrs by MTT assay; format: functional, cell-based; conditions: A549, 48 h
Method in brief: (§1)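 Cells grown to log phase in RPMI 1640 + 10% FBS, seeded at 2 × 10^4 cells/mL (100 µL/well) and preincubated 24 h at 37 °C, 5% CO2. Compounds added at preset concentrations; MS275 as positive reference. After 48 h exposure, MTT (2.5 mg/mL in PBS) for 4 h, then SDS–isobutanol–HCl solubilization overnight at 37 °C; OD 570 nm. Triplicate wells per concentration, assays repeated ≥3 times; IC50 reported.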

HCT-116 = test: Antiproliferative activity against human HCT116 cells after 48 hrs by MTT assay; format: functional, cell-based; conditions: HCT-116, 48 h; method in brief: as §1
Histone deacetylase 1 = Histone deacetylase 1 (Homo sapiens, UniProt Q13547); test: Inhibition of HDAC1 in human HeLa cell lysate using KI-104 as substrate after 40 mins by fluorescence analysis; format: cell-free
Histone deacetylase 2 = Histone deacetylase 2 (Homo sapiens, UniProt Q92769); test: Inhibition of HDAC2 in human HeLa cell lysate using KI-104 as substrate after 40 mins by fluorescence analysis; format: cell-free
[1] = target: Histone deacetylase (Homo sapiens) (UniProt Q13547+O15379+Q9UBN7+Q92769+Q9UQL6+Q8WUI4+Q9BY41+Q96DB2+P56524+Q9UKV0+Q969S8); conditions: HCT-116, 0.1 to 0.8 uM

Chain of Histone deacetylase 2 (Q92769 whole entry): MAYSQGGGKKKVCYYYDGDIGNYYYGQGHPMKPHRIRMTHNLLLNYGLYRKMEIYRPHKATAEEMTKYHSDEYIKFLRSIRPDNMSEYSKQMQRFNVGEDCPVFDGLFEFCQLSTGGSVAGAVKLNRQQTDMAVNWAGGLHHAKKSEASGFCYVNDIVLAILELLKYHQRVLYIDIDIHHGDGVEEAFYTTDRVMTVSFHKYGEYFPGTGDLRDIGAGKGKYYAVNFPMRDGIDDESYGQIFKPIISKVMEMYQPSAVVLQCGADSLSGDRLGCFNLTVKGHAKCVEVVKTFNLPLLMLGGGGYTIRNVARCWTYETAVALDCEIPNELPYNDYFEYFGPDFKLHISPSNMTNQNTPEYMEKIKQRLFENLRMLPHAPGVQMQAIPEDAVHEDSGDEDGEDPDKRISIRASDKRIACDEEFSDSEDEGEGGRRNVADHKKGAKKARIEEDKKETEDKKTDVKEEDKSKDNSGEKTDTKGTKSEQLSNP
Chain of Histone deacetylase 1 (Q13547 whole entry): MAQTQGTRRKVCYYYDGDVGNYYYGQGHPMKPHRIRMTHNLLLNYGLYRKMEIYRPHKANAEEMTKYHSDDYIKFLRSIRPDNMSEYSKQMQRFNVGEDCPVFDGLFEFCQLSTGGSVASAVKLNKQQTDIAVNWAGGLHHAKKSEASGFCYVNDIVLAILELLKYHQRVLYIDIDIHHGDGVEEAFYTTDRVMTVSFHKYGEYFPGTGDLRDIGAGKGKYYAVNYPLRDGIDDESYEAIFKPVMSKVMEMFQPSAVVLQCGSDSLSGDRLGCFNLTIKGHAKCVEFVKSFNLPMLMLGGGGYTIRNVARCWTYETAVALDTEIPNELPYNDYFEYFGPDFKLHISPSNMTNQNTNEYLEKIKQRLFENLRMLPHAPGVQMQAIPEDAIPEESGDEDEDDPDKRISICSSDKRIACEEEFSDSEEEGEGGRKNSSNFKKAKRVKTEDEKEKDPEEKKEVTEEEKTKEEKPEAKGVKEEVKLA

pIC50 (A549) | pIC50 (HCT-116) | pIC50 (Histone deacetylase 1) | pIC50 (Histone deacetylase 2) | inhibition [1] | SMILES
4.79 | 4.98 | 5.39 | 5.06 | – | Cc1ccc(-c2nn(-c3ccccc3)cc2/C=C\C(=O)Nc2ccccc2)cc1
4.91 | 5.09 | 5.55 | 5.31 | – | O=C(/C=C\c1cn(-c2ccccc2)nc1-c1ccc(Br)cc1)Nc1ccc(Br)cc1
4.93 | 5.15 | 5.48 | 5.30 | – | Cc1ccc(-c2nn(-c3ccccc3)cc2/C=C\C(=O)Nc2ccc(Br)cc2)cc1
5.09 | 5.81 | 5.96 | 5.63 | – | COc1ccc(-c2nn(-c3ccccc3)cc2/C=C\C(=O)Nc2ccc(Cl)cc2)cc1
4.81 | 5.12 | 5.44 | 5.23 | – | Cc1ccc(-c2nn(-c3ccccc3)cc2/C=C\C(=O)Nc2ccc(Cl)cc2)cc1
< 4.70 | 5.01 | 5.39 | 5.19 | – | COc1ccc(NC(=O)/C=C\c2cn(-c3ccccc3)nc2-c2ccc(C)cc2)cc1
4.80 | 5.08 | 5.53 | 5.30 | – | O=C(/C=C\c1cn(-c2ccccc2)nc1-c1ccc(Br)cc1)Nc1ccc(Cl)cc1
5.01 | 5.68 | 5.75 | 5.57 | – | COc1ccc(-c2nn(-c3ccccc3)cc2/C=C\C(=O)Nc2ccccc2)cc1

Second part, the compound before the results:

SMILES | pIC50 (A549) | pIC50 (HCT-116) | pIC50 (Histone deacetylase 1) | pIC50 (Histone deacetylase 2) | inhibition [1]
COc1ccc(-c2nn(-c3ccccc3)cc2/C=C\C(=O)Nc2ccc(Br)cc2)cc1 | 5.13 | 5.82 | 5.98 | 5.66 | –
COc1ccc(NC(=O)/C=C\c2cn(-c3ccccc3)nc2-c2ccc(Br)cc2)cc1 | < 4.70 | 5.01 | 5.48 | 5.27 | –
Nc1ccccc1NC(=O)c1ccc(CNC(=O)OCc2cccnc2)cc1 [ENTINOSTAT] | > 7.00 | > 7.00 | – | – | –
O=C(/C=C\c1cn(-c2ccccc2)nc1-c1ccc([N+](=O)[O-])cc1)Nc1ccccc1 | 5.29 | 6.07 | 6.04 | 5.94 | –
COc1ccc(NC(=O)/C=C\c2cn(-c3ccccc3)nc2-c2ccc(OC)cc2)cc1 | 5.07 | 5.67 | 5.76 | 5.52 | –
O=C(/C=C\c1cn(-c2ccccc2)nc1-c1ccc([N+](=O)[O-])cc1)Nc1ccc(Cl)cc1 | 5.43 | 6.19 | 6.34 | 6.24 | –
O=C(/C=C\c1cn(-c2ccccc2)nc1-c1ccc([N+](=O)[O-])cc1)Nc1ccc(Br)cc1 | 5.43 | 6.21 | 6.38 | 6.26 | inactive
O=C(/C=C\c1cn(-c2ccccc2)nc1-c1ccc(Br)cc1)Nc1ccccc1 | < 4.70 | 4.97 | 5.46 | 5.19 | –
COc1ccc(NC(=O)/C=C\c2cn(-c3ccccc3)nc2-c2ccc([N+](=O)[O-])cc2)cc1 | 5.29 | 5.97 | 5.99 | 5.94 | –
